Results: ChEMBL document CHEMBL1138008, “2-(2-[3-(pyridin-3-yloxy)phenyl]-2H-tetrazol-5-yl) pyridine: a highly potent, orally active, metabotropic glutamate subtype 5 (mGlu5) receptor antagonist” (Bioorg Med Chem Lett, 2004)

Key:
[1] = Maximum concentration after i.v. dosing at 1 mg/kg, p.o. dosing at 1 mg/kg. In solution of PEG 400/water in dog; type: ADME, organism-based, Canis lupus familiaris; conditions: in vivo, po
[2] = Plasma clearance after i.v. dosing at 1 mg/kg, p.o. dosing at 1 mg/kg. In solution of PEG 400/water in monkey; type: ADME, organism-based; conditions: cercopithecidae, iv, read-out: Clp
[3] = Maximum concentration after i.v. dosing at 1 mg/kg, p.o. dosing at 1 mg/kg. In solution of PEG 400/water in monkey; type: ADME, organism-based; conditions: cercopithecidae, in vivo, po
[4] = Volume of distribution after i.v. dosing at 1 mg/kg, p.o. dosing at 1 mg/kg. In solution of PEG 400/water in monkey; type: ADME, organism-based; conditions: cercopithecidae, in vivo, iv
[5] = Maximum concentration after i.v. dosing at 2 mg/kg, p.o. dosing at 10 mg/kg. In solution of PEG 400/water in rat; type: ADME, organism-based; conditions: in vivo, po
Method in brief: (§1)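 Rats were dosed iv at 2 mg/kg and orally at 10 mg/kg, in solution in PEG 400/water (1:1 v/v).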

[6] = Oral bioavailability after i.v. dosing at 1 mg/kg, p.o. dosing at 1 mg/kg. In solution of PEG 400/water in monkey; type: ADME, organism-based; conditions: cercopithecidae, in vivo
[7] = Level in rat brain after 1 hr following 10 mg/kg dose ip; type: ADME, organism-based; set-up: dose 10 mg/kg, route intraperitoneal; conditions: read-out: Level
Method in brief: (§2)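 Rats were dosed ip at 10 mg/kg in PEG 400/water (1:1 v/v), given as a solution or a suspension. Receptor occupancy, hippocampus drug level and plasma drug level were measured 1 h after dosing.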

[8] = Plasma clearance after i.v. dosing at 1 mg/kg, p.o. dosing at 1 mg/kg. In solution of PEG 400/water in dog; type: ADME, organism-based, Canis lupus familiaris; conditions: iv, read-out: Clp
[9] = Plasma level after 1 hr following 10 mg/kg dose ip; type: ADME, organism-based; set-up: dose 10 mg/kg, route intraperitoneal; conditions: rat, read-out: Level; method in brief: as §2
[10] = biological target: T1, Metabotropic glutamate receptor 5 (Homo sapiens, UniProt P41594); test: Antagonistic activity against Metabotropic glutamate receptor 5 in [Ca2+] flux assay using glutamate (10 uM) as agonist; type: functional
T1 sequence (P41594 whole entry): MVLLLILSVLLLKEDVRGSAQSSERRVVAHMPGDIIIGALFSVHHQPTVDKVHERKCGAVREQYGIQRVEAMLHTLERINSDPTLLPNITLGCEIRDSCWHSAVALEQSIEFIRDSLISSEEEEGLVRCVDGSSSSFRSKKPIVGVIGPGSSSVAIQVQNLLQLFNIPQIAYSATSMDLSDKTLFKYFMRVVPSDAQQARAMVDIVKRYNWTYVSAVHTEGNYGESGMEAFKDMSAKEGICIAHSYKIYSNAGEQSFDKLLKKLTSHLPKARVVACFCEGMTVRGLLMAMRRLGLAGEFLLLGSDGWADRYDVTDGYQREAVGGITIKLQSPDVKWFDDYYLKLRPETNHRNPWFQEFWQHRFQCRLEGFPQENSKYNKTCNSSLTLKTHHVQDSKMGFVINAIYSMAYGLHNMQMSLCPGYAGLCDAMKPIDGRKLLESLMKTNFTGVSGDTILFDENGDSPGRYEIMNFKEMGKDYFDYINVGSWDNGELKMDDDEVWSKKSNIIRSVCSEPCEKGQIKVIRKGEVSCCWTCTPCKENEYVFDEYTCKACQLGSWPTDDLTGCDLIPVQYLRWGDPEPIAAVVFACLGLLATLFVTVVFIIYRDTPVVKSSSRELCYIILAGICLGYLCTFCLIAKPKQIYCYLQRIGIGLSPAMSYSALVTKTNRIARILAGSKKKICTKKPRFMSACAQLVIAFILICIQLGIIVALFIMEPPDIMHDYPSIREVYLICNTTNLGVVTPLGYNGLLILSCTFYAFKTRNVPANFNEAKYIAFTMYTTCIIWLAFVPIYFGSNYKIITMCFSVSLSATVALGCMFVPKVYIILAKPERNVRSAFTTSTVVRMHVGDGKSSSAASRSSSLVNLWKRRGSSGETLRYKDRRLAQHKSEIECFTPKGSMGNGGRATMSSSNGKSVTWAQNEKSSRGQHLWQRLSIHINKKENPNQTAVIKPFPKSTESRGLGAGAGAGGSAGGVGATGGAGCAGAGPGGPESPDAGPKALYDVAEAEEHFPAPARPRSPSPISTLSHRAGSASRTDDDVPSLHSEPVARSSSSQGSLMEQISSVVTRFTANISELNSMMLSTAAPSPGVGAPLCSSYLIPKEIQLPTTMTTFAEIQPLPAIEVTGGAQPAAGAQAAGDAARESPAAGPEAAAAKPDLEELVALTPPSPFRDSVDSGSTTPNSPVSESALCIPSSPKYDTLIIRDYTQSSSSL
Method in brief: (§3)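 Functional mGlu5 antagonism was read as Ca²⁺ flux, with glutamate at 10 μM as agonist. Values come from n = 2–4 determinations, with SD < ±25%.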

[11] = Plasma clearance after i.v. dosing at 2 mg/kg, p.o. dosing at 10 mg/kg. In solution of PEG 400/water in rat; type: ADME, organism-based; conditions: iv, read-out: Clp; method in brief: as §1
[12] = Half life after i.v. dosing at 2 mg/kg, p.o. dosing at 10 mg/kg. In solution of PEG 400/water in rat; type: ADME, organism-based; conditions: in vivo; method in brief: as §1
[13] = Oral bioavailability after i.v. dosing at 1 mg/kg, p.o. dosing at 1 mg/kg. In solution of PEG 400/water in dog; type: ADME, organism-based, Canis lupus familiaris; conditions: in vivo
[14] = Half life after i.v. dosing at 1 mg/kg, p.o. dosing at 1 mg/kg. In solution of PEG 400/water in dog; type: ADME, organism-based, Canis lupus familiaris; conditions: in vivo
[15] = Volume of distribution after i.v. dosing at 1 mg/kg, p.o. dosing at 1 mg/kg. In solution of PEG 400/water in dog; type: ADME, organism-based, Canis lupus familiaris; conditions: in vivo, iv
[16] = biological target: T2, Metabotropic glutamate receptor 5 (Rattus norvegicus, UniProt P31424); test: Binding affinity towards Metabotropic glutamate receptor was determined by displacing [3H]3-methoxy-5-(pyridin-2-ylethynyl)pyridine from rat cortical membranes
T2 sequence (P31424 whole entry): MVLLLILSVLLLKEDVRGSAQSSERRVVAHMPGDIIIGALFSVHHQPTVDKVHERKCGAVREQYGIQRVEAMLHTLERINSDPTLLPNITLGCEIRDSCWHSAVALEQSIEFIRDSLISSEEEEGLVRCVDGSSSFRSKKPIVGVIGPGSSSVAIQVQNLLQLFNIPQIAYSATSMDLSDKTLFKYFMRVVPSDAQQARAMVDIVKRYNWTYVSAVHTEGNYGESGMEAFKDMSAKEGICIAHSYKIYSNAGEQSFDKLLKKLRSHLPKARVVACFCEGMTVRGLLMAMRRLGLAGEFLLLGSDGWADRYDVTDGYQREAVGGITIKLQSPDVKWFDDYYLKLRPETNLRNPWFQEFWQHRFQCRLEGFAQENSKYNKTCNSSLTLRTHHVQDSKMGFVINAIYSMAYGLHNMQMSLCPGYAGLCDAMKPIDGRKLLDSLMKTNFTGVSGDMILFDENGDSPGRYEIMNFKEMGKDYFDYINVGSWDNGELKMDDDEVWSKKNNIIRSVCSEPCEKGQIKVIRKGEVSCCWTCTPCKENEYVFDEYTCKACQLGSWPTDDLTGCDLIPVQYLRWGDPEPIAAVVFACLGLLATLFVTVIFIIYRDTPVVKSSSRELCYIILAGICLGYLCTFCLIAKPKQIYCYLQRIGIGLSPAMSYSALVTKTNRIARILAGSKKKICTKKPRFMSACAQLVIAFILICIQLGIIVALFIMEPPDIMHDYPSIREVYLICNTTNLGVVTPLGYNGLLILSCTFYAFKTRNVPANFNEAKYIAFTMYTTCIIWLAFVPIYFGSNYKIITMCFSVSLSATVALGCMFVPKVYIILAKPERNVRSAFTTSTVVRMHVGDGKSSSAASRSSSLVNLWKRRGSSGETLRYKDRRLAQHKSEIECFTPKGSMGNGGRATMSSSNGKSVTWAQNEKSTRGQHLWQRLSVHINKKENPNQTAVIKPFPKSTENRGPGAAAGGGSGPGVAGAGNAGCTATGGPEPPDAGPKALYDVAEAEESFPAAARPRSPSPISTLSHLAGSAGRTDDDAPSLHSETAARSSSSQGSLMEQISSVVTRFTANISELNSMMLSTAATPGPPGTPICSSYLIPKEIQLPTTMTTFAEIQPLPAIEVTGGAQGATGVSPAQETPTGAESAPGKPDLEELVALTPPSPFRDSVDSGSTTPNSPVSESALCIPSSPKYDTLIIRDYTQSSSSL
Method in brief: (§4)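 Radioligand displacement of [³H]-3-methoxy-5-(pyridin-2-ylethynyl)pyridine used rat cortical membranes. Values come from n = 2–4 determinations, with SD < ±25%.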

[17] = Oral bioavailability after i.v. dosing at 2 mg/kg, p.o. dosing at 10 mg/kg. In solution of PEG 400/water in rat; type: ADME, organism-based; conditions: in vivo; method in brief: as §1
[18] = Volume of distribution after i.v. dosing at 2 mg/kg, p.o. dosing at 10 mg/kg. In solution of PEG 400/water in rat; type: ADME, organism-based; conditions: in vivo, iv; method in brief: as §1
[19] = Half life after i.v. dosing at 1 mg/kg, p.o. dosing at 1 mg/kg. In solution of PEG 400/water in monkey; type: ADME, organism-based; conditions: cercopithecidae, in vivo
[20] = biological target: Metabotropic glutamate receptor 5 (Rattus norvegicus) (UniProt P31424); test: Percent occupancy of the Metabotropic glutamate receptor 5 by the [3H]3-methoxy-5-(pyridin-2-ylethynyl)pyridine ligand 1 hr post-administration of 10 mg/kg compound ip; type: organism-based; set-up: dose 10 mg/kg; method in brief: as §2
Metabotropic glutamate receptor 5 (Rattus norvegicus), sequence (P31424 21-1203 limits assumed): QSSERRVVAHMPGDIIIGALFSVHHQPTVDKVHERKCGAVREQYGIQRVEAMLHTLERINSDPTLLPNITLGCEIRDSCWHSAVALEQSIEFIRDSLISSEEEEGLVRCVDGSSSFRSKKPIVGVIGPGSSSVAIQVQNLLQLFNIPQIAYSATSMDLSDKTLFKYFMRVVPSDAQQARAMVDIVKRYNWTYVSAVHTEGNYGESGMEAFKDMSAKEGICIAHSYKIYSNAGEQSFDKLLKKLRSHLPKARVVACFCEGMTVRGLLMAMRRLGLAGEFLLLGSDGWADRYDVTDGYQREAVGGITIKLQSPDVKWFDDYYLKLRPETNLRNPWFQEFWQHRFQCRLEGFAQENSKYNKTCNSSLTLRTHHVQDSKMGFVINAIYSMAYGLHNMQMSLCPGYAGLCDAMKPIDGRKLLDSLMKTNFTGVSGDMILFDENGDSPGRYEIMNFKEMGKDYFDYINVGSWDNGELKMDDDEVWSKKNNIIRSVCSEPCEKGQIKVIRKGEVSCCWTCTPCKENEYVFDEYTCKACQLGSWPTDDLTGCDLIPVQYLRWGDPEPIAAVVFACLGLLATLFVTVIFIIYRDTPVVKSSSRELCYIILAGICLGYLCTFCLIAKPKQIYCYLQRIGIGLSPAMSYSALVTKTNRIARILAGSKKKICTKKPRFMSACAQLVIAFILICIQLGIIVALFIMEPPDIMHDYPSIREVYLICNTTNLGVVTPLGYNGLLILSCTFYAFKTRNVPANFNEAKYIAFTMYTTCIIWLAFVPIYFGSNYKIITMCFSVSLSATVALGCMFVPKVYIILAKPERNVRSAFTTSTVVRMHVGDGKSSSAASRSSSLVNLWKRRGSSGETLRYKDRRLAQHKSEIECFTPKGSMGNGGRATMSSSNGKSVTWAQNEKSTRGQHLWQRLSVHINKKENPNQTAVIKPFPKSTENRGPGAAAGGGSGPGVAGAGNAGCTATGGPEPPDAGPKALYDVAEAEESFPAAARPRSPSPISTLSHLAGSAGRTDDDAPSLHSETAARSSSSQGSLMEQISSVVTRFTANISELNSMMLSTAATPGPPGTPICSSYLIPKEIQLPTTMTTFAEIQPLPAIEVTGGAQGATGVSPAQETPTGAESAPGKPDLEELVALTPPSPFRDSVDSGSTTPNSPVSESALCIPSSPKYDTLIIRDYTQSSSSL

[21] = biological target: T2, Metabotropic glutamate receptor 5; test: Binding affinity towards Metabotropic glutamate receptor was determined by displacing [3H]3-methoxy-5-(pyridin-2-ylethynyl)pyridine from rat cortical membranes; NA=Not active; method in brief: as §4
[22] = biological target: T1, Metabotropic glutamate receptor 5; test: Antagonistic activity against Metabotropic glutamate receptor 5 in [Ca2+] flux assay using glutamate (10 uM) as agonist; NA=Not active; type: functional; method in brief: as §3

concentration at 1 h [7] [µM]	concentration at 1 h [9] [µM]	IC50 [10] [nM]	Ki [16] [nM]	Occupancy [20] [%]	Compound	other results
6.7	7.4	6.7	12		Fc1cc(Oc2cccnc2)cc(-n2nnc(-c3ccccn3)n2)c1	Cmax [1]: 1.4 µM; clearance [2]: 7.7 mL/min/kg; Cmax [3]: 0.3 µM; Vd [4]: 0.7 L/kg; Cmax [5]: 11 µM; bioavailability [6]: 27%; clearance [8]: 14 mL/min/kg; clearance [11]: 21 mL/min/kg; half-life [12]: 2.7 h; bioavailability [13]: 54%; half-life [14]: 2.3 h; Vd [15]: 1.5 L/kg; bioavailability [17]: 100%; Vd [18]: 22 L/kg; half-life [19]: 2.5 h
2.7	0.9	17	38	43	Fc1cc(Cc2cccnc2)cc(-n2nnc(-c3ccccn3)n2)c1	
		2860	633		c1ccc(Oc2cccc(-n3nnc(-c4ccccn4)n3)c2)nc1	
4.9	3.5	22	30	58	CN(c1cccnc1)c1cc(F)cc(-n2nnc(-c3ccccn3)n2)c1	
		16	25		Fc1cc(-n2nnc(-c3ccccn3)n2)cc(-n2ccc3cccnc32)c1	
1.5	3.4	13	16	83	Fc1cc(Sc2cccnc2)cc(-n2nnc(-c3ccccn3)n2)c1	
		124	29		Fc1cc(Nc2cccnc2)cc(-n2nnc(-c3ccccn3)n2)c1	
9.7	8.7	3.9		97	N#Cc1cc(F)cc(-n2nnc(-c3ccccn3)n2)c1	
					c1ccc(-c2nnn(-c3cccc(Oc4ccncc4)c3)n2)nc1	Ki [21]: Not Active; IC50 [22]: Not Active
		1460	617		c1ccc(Oc2cccc(-n3nnc(-c4ccccn4)n3)c2)cc1	
		737	633		c1ccc(-c2nnn(-c3ccc(Oc4cccnc4)cc3)n2)nc1	
12	13	73	186	96	N#Cc1cccc(-n2nnc(-c3ccccn3)n2)c1	
		1580			c1ccc(-c2nnn(-c3ccccc3Oc3cccnc3)n2)nc1	
		30	59	60	c1ccc(-c2nnn(-c3cccc(Oc4cccnc4)c3)n2)nc1	
